From ChEMBL document CHEMBL2434917, “Synthesis and anticancer activity of some novel 2-phenazinamine derivatives” (Eur J Med Chem, 2013)

What follows are molecules tested on HepG2 (assay: Induction apoptosis in human HepG2 cells assessed as apoptotic cells level at 50 uM after 24 hrs using Annexin V-FITC and propidium iodide staining by flow cytometry analysis (reference value: 8.3%)). Conditions: not given.
Assay type: functional

| SMILES | Activity |
| --- | --- |
| O=C(Nc1ccc2nc3ccccc3nc2c1)c1ccccc1Cl | 36.1% |

Each molecule was assayed on HepG2 (assay: Induction apoptosis in human HepG2 cells assessed as late apoptosis or necrosis cells level at 50 uM after 24 hrs using Annexin V-FITC and propidium iodide staining by flow cytometry analysis (reference value: 5.7%)). Conditions: not given.
Assay type: functional

| SMILES | Activity |
| --- | --- |
| O=C(Nc1ccc2nc3ccccc3nc2c1)c1ccccc1Cl | 20.5% |

The molecules below were run on HepG2 (assay: Ratio of cisplatin IC50 to compound IC50 for human HepG2 cells). Conditions: not given.
Assay type: functional

| SMILES | Ratio IC50 |
| --- | --- |
| CCOC(=O)Nc1ccc2nc3ccccc3nc2c1 | 1.2 |
| O=C(Nc1ccc2nc3ccccc3nc2c1)c1ccccc1Cl | 1.1 |
| Cc1cccc(C(=O)Nc2ccc3nc4ccccc4nc3c2)c1 | 1.1 |

The molecules below were run on MCF7 (assay: Ratio of cisplatin IC50 to compound IC50 for human MCF7 cells). Conditions: not given.
Assay type: functional

| SMILES | Ratio IC50 |
| --- | --- |
| Cc1ccccc1C(=O)Nc1ccc2nc3ccccc3nc2c1 | 2.4 |

What follows are molecules tested on K562 (assay: Ratio of cisplatin IC50 to compound IC50 for human K562 cells). Conditions: not given.
Assay type: functional

| SMILES | Ratio IC50 |
| --- | --- |
| CC(=O)Nc1ccc2nc3ccccc3nc2c1 | 1.1 |
| O=C(Nc1ccc2nc3ccccc3nc2c1)c1ccccc1Cl | 1.7 |

Each molecule was assayed on HEK-293T (assay: Cytotoxicity against human 293T cells after 48 hrs by MTT assay). Conditions: not given.
Assay type: cell-based
Outline: (§1)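 Cells were kept in RPMI-1640 with 10% FBS, streptomycin and penicillin at 37 °C under 5% CO2. They were seeded at 5000/well and left 24 h, then exposed 48 h to compound (DMSO stock diluted in medium, DMSO ≤0.2%) at final 0.16, 0.63, 2.5, 10, 40 and 160 μM. MTT was added (10% v/v of 5 mg/ml) for 4 h, formazan was dissolved in DMSO and A490 read. IC50 came from the viability-versus-dose plot against control, with three repeats.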

| SMILES | IC50 |
| --- | --- |
| CC(=O)Nc1ccc2nc3ccccc3nc2c1 | > 160 µM |
| O=C(Nc1ccc2nc3ccccc3nc2c1)c1ccccc1 | > 160 µM |
| O=C(Nc1ccc2nc3ccccc3nc2c1)c1cccc2ccccc12 | > 160 µM |
| O=C(Nc1ccc2nc3ccccc3nc2c1)c1ccco1 | > 160 µM |
| O=C(Nc1ccc2nc3ccccc3nc2c1)c1cccs1 | > 160 µM |
| O=C(Cc1cccs1)Nc1ccc2nc3ccccc3nc2c1 | > 160 µM |
| CCOC(=O)Nc1ccc2nc3ccccc3nc2c1 | > 160 µM |
| O=C(CCCl)Nc1ccc2nc3ccccc3nc2c1 | > 160 µM |
| O=S(=O)(Nc1ccc2nc3ccccc3nc2c1)c1ccccc1 | > 160 µM |
| CN(C)C(=O)Nc1ccc2nc3ccccc3nc2c1 | > 160 µM |
| CCC(=O)Nc1ccc2nc3ccccc3nc2c1 | > 160 µM |
| CCCC(=O)Nc1ccc2nc3ccccc3nc2c1 | 110 µM |
| O=C(Cc1ccccc1)Nc1ccc2nc3ccccc3nc2c1 | > 160 µM |
| O=C(Nc1ccc2nc3ccccc3nc2c1)c1ccccc1Cl | > 160 µM |
| O=C(Nc1ccc2nc3ccccc3nc2c1)c1cccc(Cl)c1 | > 160 µM |
| Cc1ccc(C(=O)Nc2ccc3nc4ccccc4nc3c2)cc1 | > 160 µM |
| Cc1ccccc1C(=O)Nc1ccc2nc3ccccc3nc2c1 | > 160 µM |
| Cc1cccc(C(=O)Nc2ccc3nc4ccccc4nc3c2)c1 | 56.2 µM |
| COc1ccc(C(=O)Nc2ccc3nc4ccccc4nc3c2)cc1 | > 160 µM |
| O=C(Nc1ccc2nc3ccccc3nc2c1)C1CCCCC1 | > 160 µM |
| O=C(CCC1CCCC1)Nc1ccc2nc3ccccc3nc2c1 | > 160 µM |

What follows are molecules tested on HCT-116 (assay: Cytotoxicity against human HCT116 cells after 48 hrs by MTT assay). Conditions: HCT-116, 48 h.
Assay type: functional, cell-based
Outline: as §1

| SMILES | IC50 |
| --- | --- |
| CC(=O)Nc1ccc2nc3ccccc3nc2c1 | > 160 µM |
| O=C(Nc1ccc2nc3ccccc3nc2c1)c1ccccc1 | 28.2 µM |
| O=C(Nc1ccc2nc3ccccc3nc2c1)c1cccc2ccccc12 | 131 µM |
| O=C(Nc1ccc2nc3ccccc3nc2c1)c1ccco1 | 86.6 µM |
| O=C(Nc1ccc2nc3ccccc3nc2c1)c1cccs1 | 68.1 µM |
| O=C(Cc1cccs1)Nc1ccc2nc3ccccc3nc2c1 | 95.6 µM |
| CCOC(=O)Nc1ccc2nc3ccccc3nc2c1 | > 160 µM |
| O=C(CCCl)Nc1ccc2nc3ccccc3nc2c1 | 141 µM |
| O=S(=O)(Nc1ccc2nc3ccccc3nc2c1)c1ccccc1 | > 160 µM |
| CN(C)C(=O)Nc1ccc2nc3ccccc3nc2c1 | 144 µM |
| CCC(=O)Nc1ccc2nc3ccccc3nc2c1 | 18.9 µM |
| CCCC(=O)Nc1ccc2nc3ccccc3nc2c1 | 62.3 µM |
| O=C(Cc1ccccc1)Nc1ccc2nc3ccccc3nc2c1 | > 160 µM |
| O=C(Nc1ccc2nc3ccccc3nc2c1)c1ccccc1Cl | 91.9 µM |
| O=C(Nc1ccc2nc3ccccc3nc2c1)c1cccc(Cl)c1 | > 160 µM |
| Cc1ccc(C(=O)Nc2ccc3nc4ccccc4nc3c2)cc1 | > 160 µM |
| Cc1ccccc1C(=O)Nc1ccc2nc3ccccc3nc2c1 | > 160 µM |
| Cc1cccc(C(=O)Nc2ccc3nc4ccccc4nc3c2)c1 | > 160 µM |
| COc1ccc(C(=O)Nc2ccc3nc4ccccc4nc3c2)cc1 | > 160 µM |
| O=C(Nc1ccc2nc3ccccc3nc2c1)C1CCCCC1 | > 160 µM |
| O=C(CCC1CCCC1)Nc1ccc2nc3ccccc3nc2c1 | > 160 µM |

What follows are molecules tested on MCF7 (assay: Cytotoxicity against human MCF7 cells after 48 hrs by MTT assay). Conditions: MCF7, 48 h.
Assay type: functional, cell-based
Outline: as §1

| SMILES | IC50 |
| --- | --- |
| CC(=O)Nc1ccc2nc3ccccc3nc2c1 | 82.6 µM |
| O=C(Nc1ccc2nc3ccccc3nc2c1)c1ccccc1 | > 160 µM |
| O=C(Nc1ccc2nc3ccccc3nc2c1)c1cccc2ccccc12 | 30.1 µM |
| O=C(Nc1ccc2nc3ccccc3nc2c1)c1ccco1 | 28.8 µM |
| O=C(Nc1ccc2nc3ccccc3nc2c1)c1cccs1 | > 160 µM |
| O=C(Cc1cccs1)Nc1ccc2nc3ccccc3nc2c1 | > 160 µM |
| CCOC(=O)Nc1ccc2nc3ccccc3nc2c1 | 46.1 µM |
| O=C(CCCl)Nc1ccc2nc3ccccc3nc2c1 | 37.6 µM |
| O=S(=O)(Nc1ccc2nc3ccccc3nc2c1)c1ccccc1 | > 160 µM |
| CN(C)C(=O)Nc1ccc2nc3ccccc3nc2c1 | 35.1 µM |
| CCC(=O)Nc1ccc2nc3ccccc3nc2c1 | 40.7 µM |
| CCCC(=O)Nc1ccc2nc3ccccc3nc2c1 | 68.8 µM |
| O=C(Cc1ccccc1)Nc1ccc2nc3ccccc3nc2c1 | > 160 µM |
| O=C(Nc1ccc2nc3ccccc3nc2c1)c1ccccc1Cl | > 160 µM |
| O=C(Nc1ccc2nc3ccccc3nc2c1)c1cccc(Cl)c1 | > 160 µM |
| Cc1ccc(C(=O)Nc2ccc3nc4ccccc4nc3c2)cc1 | > 160 µM |
| Cc1ccccc1C(=O)Nc1ccc2nc3ccccc3nc2c1 | 11.6 µM |
| Cc1cccc(C(=O)Nc2ccc3nc4ccccc4nc3c2)c1 | > 160 µM |
| COc1ccc(C(=O)Nc2ccc3nc4ccccc4nc3c2)cc1 | > 160 µM |
| O=C(Nc1ccc2nc3ccccc3nc2c1)C1CCCCC1 | 137 µM |
| O=C(CCC1CCCC1)Nc1ccc2nc3ccccc3nc2c1 | > 160 µM |

These molecules were tested on MGC-803 (assay: Cytotoxicity against human MGC803 cells after 48 hrs by MTT assay). Conditions: MGC-803, 48 h.
Assay type: functional, cell-based
Outline: as §1

| SMILES | IC50 |
| --- | --- |
| CC(=O)Nc1ccc2nc3ccccc3nc2c1 | 93.1 µM |
| O=C(Nc1ccc2nc3ccccc3nc2c1)c1ccccc1 | > 160 µM |
| O=C(Nc1ccc2nc3ccccc3nc2c1)c1cccc2ccccc12 | 87.9 µM |
| O=C(Nc1ccc2nc3ccccc3nc2c1)c1cccs1 | > 160 µM |
| CCOC(=O)Nc1ccc2nc3ccccc3nc2c1 | > 160 µM |
| O=C(CCCl)Nc1ccc2nc3ccccc3nc2c1 | 59.5 µM |
| O=S(=O)(Nc1ccc2nc3ccccc3nc2c1)c1ccccc1 | > 160 µM |
| CCC(=O)Nc1ccc2nc3ccccc3nc2c1 | 63.9 µM |
| CCCC(=O)Nc1ccc2nc3ccccc3nc2c1 | 43.5 µM |
| O=C(Cc1ccccc1)Nc1ccc2nc3ccccc3nc2c1 | > 160 µM |
| O=C(Nc1ccc2nc3ccccc3nc2c1)c1ccccc1Cl | > 160 µM |
| O=C(Nc1ccc2nc3ccccc3nc2c1)c1cccc(Cl)c1 | > 160 µM |
| Cc1ccc(C(=O)Nc2ccc3nc4ccccc4nc3c2)cc1 | > 160 µM |
| Cc1ccccc1C(=O)Nc1ccc2nc3ccccc3nc2c1 | 27.2 µM |
| Cc1cccc(C(=O)Nc2ccc3nc4ccccc4nc3c2)c1 | 89 µM |
| COc1ccc(C(=O)Nc2ccc3nc4ccccc4nc3c2)cc1 | 50.1 µM |
| O=C(Nc1ccc2nc3ccccc3nc2c1)C1CCCCC1 | 67.1 µM |
| O=C(CCC1CCCC1)Nc1ccc2nc3ccccc3nc2c1 | 122 µM |

What follows are molecules tested on K562 (assay: Cytotoxicity against human K562 cells after 48 hrs by MTT assay). Conditions: K562, 48 h.
Assay type: functional, cell-based
Outline: as §1

| SMILES | IC50 |
| --- | --- |
| CC(=O)Nc1ccc2nc3ccccc3nc2c1 | 49.2 µM |
| O=C(Nc1ccc2nc3ccccc3nc2c1)c1ccccc1 | > 160 µM |
| O=C(Nc1ccc2nc3ccccc3nc2c1)c1cccc2ccccc12 | 61.2 µM |
| O=C(Nc1ccc2nc3ccccc3nc2c1)c1cccs1 | > 160 µM |
| CCOC(=O)Nc1ccc2nc3ccccc3nc2c1 | > 160 µM |
| O=C(CCCl)Nc1ccc2nc3ccccc3nc2c1 | 74.5 µM |
| O=S(=O)(Nc1ccc2nc3ccccc3nc2c1)c1ccccc1 | > 160 µM |
| CCC(=O)Nc1ccc2nc3ccccc3nc2c1 | 57.7 µM |
| CCCC(=O)Nc1ccc2nc3ccccc3nc2c1 | > 160 µM |
| O=C(Cc1ccccc1)Nc1ccc2nc3ccccc3nc2c1 | > 160 µM |
| O=C(Nc1ccc2nc3ccccc3nc2c1)c1ccccc1Cl | 33.4 µM |
| O=C(Nc1ccc2nc3ccccc3nc2c1)c1cccc(Cl)c1 | > 160 µM |
| Cc1ccc(C(=O)Nc2ccc3nc4ccccc4nc3c2)cc1 | > 160 µM |
| Cc1ccccc1C(=O)Nc1ccc2nc3ccccc3nc2c1 | > 160 µM |
| Cc1cccc(C(=O)Nc2ccc3nc4ccccc4nc3c2)c1 | > 160 µM |
| COc1ccc(C(=O)Nc2ccc3nc4ccccc4nc3c2)cc1 | > 160 µM |
| O=C(Nc1ccc2nc3ccccc3nc2c1)C1CCCCC1 | 78.9 µM |
| O=C(CCC1CCCC1)Nc1ccc2nc3ccccc3nc2c1 | 157 µM |

What follows are molecules tested on HepG2 (assay: Cytotoxicity against human HepG2 cells after 48 hrs by MTT assay). Conditions: HepG2, 48 h.
Assay type: functional, cell-based
Outline: as §1

| SMILES | IC50 |
| --- | --- |
| CC(=O)Nc1ccc2nc3ccccc3nc2c1 | > 160 µM |
| O=C(Nc1ccc2nc3ccccc3nc2c1)c1ccccc1 | > 160 µM |
| O=C(Nc1ccc2nc3ccccc3nc2c1)c1cccc2ccccc12 | 44.2 µM |
| O=C(Nc1ccc2nc3ccccc3nc2c1)c1ccco1 | 52.2 µM |
| O=C(Nc1ccc2nc3ccccc3nc2c1)c1cccs1 | > 160 µM |
| O=C(Cc1cccs1)Nc1ccc2nc3ccccc3nc2c1 | > 160 µM |
| CCOC(=O)Nc1ccc2nc3ccccc3nc2c1 | 15.2 µM |
| O=C(CCCl)Nc1ccc2nc3ccccc3nc2c1 | > 160 µM |
| O=S(=O)(Nc1ccc2nc3ccccc3nc2c1)c1ccccc1 | > 160 µM |
| CN(C)C(=O)Nc1ccc2nc3ccccc3nc2c1 | > 160 µM |
| CCC(=O)Nc1ccc2nc3ccccc3nc2c1 | > 160 µM |
| CCCC(=O)Nc1ccc2nc3ccccc3nc2c1 | > 160 µM |
| O=C(Cc1ccccc1)Nc1ccc2nc3ccccc3nc2c1 | > 160 µM |
| O=C(Nc1ccc2nc3ccccc3nc2c1)c1ccccc1Cl | 16.5 µM |
| O=C(Nc1ccc2nc3ccccc3nc2c1)c1cccc(Cl)c1 | > 160 µM |
| Cc1ccc(C(=O)Nc2ccc3nc4ccccc4nc3c2)cc1 | > 160 µM |
| Cc1ccccc1C(=O)Nc1ccc2nc3ccccc3nc2c1 | > 160 µM |
| Cc1cccc(C(=O)Nc2ccc3nc4ccccc4nc3c2)c1 | 16.7 µM |
| COc1ccc(C(=O)Nc2ccc3nc4ccccc4nc3c2)cc1 | > 160 µM |
| O=C(Nc1ccc2nc3ccccc3nc2c1)C1CCCCC1 | > 160 µM |
| O=C(CCC1CCCC1)Nc1ccc2nc3ccccc3nc2c1 | > 160 µM |
